pIC50: −log10 of the molar value.
Experiments:
[1] = molecular target: Histone deacetylase 1 (Homo sapiens, UniProt Q13547); assay: Inhibition of recombinant HDAC1 expressed in HEK293 cells; format: cell-based
[2] = molecular target: T1, Protein deacetylase HDAC6 (Homo sapiens, UniProt Q9UBN7); assay: Inhibition of recombinant HDAC6 expressed in HEK293 cells; format: cell-based
T1 sequence (Q9UBN7 whole entry): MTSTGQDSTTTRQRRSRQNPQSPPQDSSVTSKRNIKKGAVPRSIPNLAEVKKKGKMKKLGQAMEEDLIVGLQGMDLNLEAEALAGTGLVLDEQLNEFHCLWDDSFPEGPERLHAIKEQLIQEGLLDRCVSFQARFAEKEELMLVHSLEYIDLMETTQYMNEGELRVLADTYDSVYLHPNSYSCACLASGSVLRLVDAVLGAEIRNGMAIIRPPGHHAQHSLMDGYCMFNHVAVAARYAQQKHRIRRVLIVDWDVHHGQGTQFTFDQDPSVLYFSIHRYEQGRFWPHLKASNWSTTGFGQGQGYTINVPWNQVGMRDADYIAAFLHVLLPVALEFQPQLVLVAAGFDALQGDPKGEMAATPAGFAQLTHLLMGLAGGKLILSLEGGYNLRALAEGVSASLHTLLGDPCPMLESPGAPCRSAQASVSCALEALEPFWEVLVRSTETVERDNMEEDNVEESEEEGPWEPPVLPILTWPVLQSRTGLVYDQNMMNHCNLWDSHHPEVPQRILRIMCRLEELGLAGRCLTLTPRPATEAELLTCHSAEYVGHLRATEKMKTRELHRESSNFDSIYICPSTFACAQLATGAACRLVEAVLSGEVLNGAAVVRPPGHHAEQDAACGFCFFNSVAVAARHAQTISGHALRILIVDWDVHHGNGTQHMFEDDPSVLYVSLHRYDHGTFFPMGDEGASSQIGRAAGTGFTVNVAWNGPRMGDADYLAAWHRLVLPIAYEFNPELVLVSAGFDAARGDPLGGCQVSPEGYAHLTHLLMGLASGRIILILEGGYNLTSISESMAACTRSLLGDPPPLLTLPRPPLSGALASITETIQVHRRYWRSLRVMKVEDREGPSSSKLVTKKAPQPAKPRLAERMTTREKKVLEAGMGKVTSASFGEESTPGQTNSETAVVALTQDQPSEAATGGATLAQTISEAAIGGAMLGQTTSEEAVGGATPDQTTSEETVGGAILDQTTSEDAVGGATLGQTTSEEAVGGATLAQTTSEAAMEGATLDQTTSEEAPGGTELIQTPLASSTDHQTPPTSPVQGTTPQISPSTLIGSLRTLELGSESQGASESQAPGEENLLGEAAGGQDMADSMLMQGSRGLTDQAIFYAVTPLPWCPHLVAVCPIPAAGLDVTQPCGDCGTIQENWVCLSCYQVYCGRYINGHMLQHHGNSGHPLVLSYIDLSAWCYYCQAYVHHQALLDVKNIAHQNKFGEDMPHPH

[3] = molecular target: Histone deacetylase; assay: Inhibition of nuclear HDAC isolated from human HeLa cells; format: cell-based
[4] = molecular target: Histone deacetylase; assay: Inhibition of HDAC in human HeLa cells; format: cell-based
[5] = test system: HeLa; assay: Cytotoxicity against human HeLa cells after 72 hrs by alamar blue assay; format: functional, cell-based
Outline: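 HeLa cells were seeded at densities allowing growth through 72 h of compound exposure at 37 °C, 5% CO2. Viability was read by Alamar Blue (resazurin) reduction. Replicate assays were averaged, and IC50 was taken from concentration-effect curves.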

Sequence of Histone deacetylase 1 (Q13547 whole entry): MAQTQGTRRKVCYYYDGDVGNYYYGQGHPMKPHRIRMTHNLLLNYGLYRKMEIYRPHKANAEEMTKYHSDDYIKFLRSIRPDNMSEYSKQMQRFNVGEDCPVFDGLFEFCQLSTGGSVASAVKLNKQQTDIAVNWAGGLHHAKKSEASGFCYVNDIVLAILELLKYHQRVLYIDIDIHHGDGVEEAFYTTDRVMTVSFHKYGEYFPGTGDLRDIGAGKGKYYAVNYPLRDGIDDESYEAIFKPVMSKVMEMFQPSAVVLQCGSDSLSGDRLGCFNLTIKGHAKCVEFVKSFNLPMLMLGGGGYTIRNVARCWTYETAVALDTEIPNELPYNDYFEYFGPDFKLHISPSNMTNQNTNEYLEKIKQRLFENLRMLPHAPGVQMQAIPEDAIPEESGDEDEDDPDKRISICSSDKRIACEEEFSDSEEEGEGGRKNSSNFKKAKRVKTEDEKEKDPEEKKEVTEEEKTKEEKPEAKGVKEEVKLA

| Structure (SMILES) | pIC50 [1] | pIC50 [2] | IC50 [3] [µM] | IC50 [4] [µM] | pIC50 [5] |
| --- | --- | --- | --- | --- | --- |
| CCSC(=S)SCC(=O)c1cccc(CNC(C)=O)c1 | 4.42 | 6.09 | 6.59 | 6.82 | 4.95 |
| CCSC(=S)SCC(=O)c1ccc(C(=O)Nc2ccccc2)cc1 | 4.55 | 6.28 | 0.074 | 1.11 | 4.59 |
| CCSC(=S)SCC(=O)c1ccc(NS(C)(=O)=O)cc1 | 5.21 | 5.96 | 1.26 | 8.95 | 4.34 |
| CCSC(=S)SCC(=O)c1cccc(NS(=O)(=O)c2ccc(Cl)cc2)c1 | 5.46 | 5.90 | 0.048 | 9.08 | 4.33 |
| CCSC(=S)SCC(=O)c1ccc(NC(=O)c2ccccc2)cc1 | 4.98 | 6.76 | 0.074 | 7.46 | 4.80 |
| COc1ccc(C(=O)CSC(=S)SCCNC(C)=O)cc1 | 5.12 | 5.79 | 0.467 | 3.47 | 4.95 |
| CCSC(=S)SCC(=O)c1ccc(OC)cc1 | 5.34 | 5.91 | 0.375 | 4.67 | 5.71 |
| CCSC(=S)SCC(=O)c1cccc(C(=O)Nc2ccccc2)c1 | 5.78 | 6.29 | 0.124 | 1.23 | 5.62 |
| CCSC(=S)SCC(=O)c1ccc(NS(=O)(=O)c2ccc(Cl)cc2)cc1 | 5.60 | 6.01 | 0.025 | 1.74 | 4.98 |
| CCSC(=S)SCC(=O)c1ccc(CCNC(C)=O)cc1 | 6.22 | 6.99 | 0.587 | 1.48 | 4.89 |
| COc1ccc(C(=O)CSC(=S)SCCOc2ccccc2)cc1 | 5.01 | 5.34 | 0.128 | 11.6 | 5.26 |
| CCOC(=S)SCC(=O)c1ccc(OC)cc1 | 5.86 | 6.35 | 0.811 | 4.72 | 5.33 |
| CCSC(=S)SCC(=O)c1cccc(NC(C)=O)c1 | 5.53 | 6.48 | 0.506 | 3.28 | 5.03 |
| COCCSC(=S)SCC(=O)c1ccc(OC)cc1 | 5.05 | 5.67 | 0.293 | 5.53 | 5.10 |
| CCOC(=O)SCC(=O)c1ccc(OC)cc1 | 4.67 | 5.27 | 2.81 | 9.79 | 4.73 |
| CCSC(=S)SCC(=O)c1ccc(Nc2ncnc3ccccc23)cc1 | 4.59 | 6.41 | 0.379 | 2.99 | 5.58 |
| CCSC(=S)SCC(=O)c1ccc(CNC(C)=O)cc1 | 5.15 | 6.46 | 0.719 | 2.07 | 4.75 |
| CCSC(=S)SCC(=O)c1ccc(NC(C)=O)cc1 | 5.77 | 6.74 | 0.318 | 0.857 | 5.84 |
| CCSC(=S)SCC(=O)c1cccc(S(=O)(=O)Nc2cccc(C(N)=O)c2)c1 | 5.81 | 6.74 | 0.097 | 1.15 | 5.11 |
| CCSC(=S)SCC(=O)c1cccc(NS(=O)(=O)c2ccccc2)c1 | 5.81 | 6.98 | 0.127 | 2.78 | 4.92 |
| CCSC(=S)SCC(=O)c1ccc(NS(=O)(=O)c2ccccc2)cc1 | 5.73 | 6.42 | 0.042 | 0.8 | 5.04 |
| CCSC(=S)SCC(=O)c1ccc(C(=O)NCc2ccccc2)cc1 | 5.24 | 6.08 | 0.09 | 1.5 | 4.62 |

Continued by rising pIC50 [1], values first:

| pIC50 [1] | pIC50 [2] | IC50 [3] [µM] | IC50 [4] [µM] | Structure (SMILES) | pIC50 [5] |
| --- | --- | --- | --- | --- | --- |
| 5.94 | 6.38 | 0.174 | 0.865 | CCSC(=S)SCC(=O)c1ccc(NC(=O)c2cccnc2)cc1 | 5.29 |
| 6.01 | 6.92 | 0.066 | 0.748 | CCSC(=S)SCC(=O)c1ccc(NC(=O)c2cnc3ccccc3c2)cc1 | 4.30 |
| 6.02 | 6.59 | 0.384 | 6.33 | CCSC(=S)SCC(=O)c1ccc(CN(C)C(C)=O)cc1 | 4.67 |
| 6.05 | 6.76 | 0.026 | 0.6 | CCSC(=S)SCC(=O)c1ccc(CC(=O)NCc2ccc(OC)cc2)s1 | 5.84 |
| 6.15 | 6.32 | 0.032 | 0.964 | CCSC(=S)SCC(=O)c1ccc(C(=O)NCCOc2ccccc2)cc1 | 4.74 |
| 6.17 | 6.71 | 0.049 | 0.533 | CCSC(=S)SCC(=O)c1cccc(C(=O)NCc2ccccc2)c1 | 4.88 |
| 6.23 | 7.05 | 0.036 | 0.483 | CCSC(=S)SCC(=O)c1cccc(NC(=O)c2cnc3ccccc3c2)c1 | 5.02 |
| 6.23 | 6.47 | 0.008 | 0.299 | CCSC(=S)SCC(=O)c1ccc(S(=O)(=O)Nc2ccc(Cl)cc2)cc1 | 5.22 |
| 6.23 | 6.40 | 0.015 | 0.836 | CCSC(=S)SCC(=O)c1ccc(C(=O)NCc2cc(C)cc(C)c2)s1 | 4.50 |
| 6.28 | 6.52 | 0.046 | 0.632 | CCSC(=S)SCC(=O)c1ccc(CNC(=O)c2ccccc2)cc1 | 4.90 |
| 6.30 | 6.87 | 0.049 | 1.03 | CCSC(=S)SCC(=O)c1ccc(C(=O)N[C@@H](C)c2ccccc2)s1 | 4.80 |
| 6.37 | 6.96 | 0.123 | 3.41 | CCCC(=S)SCC(=O)c1ccc(OC)cc1 | 5.24 |
| 6.41 | 7.42 | 0.184 | 0.646 | CCSC(=S)SCC(=O)c1cccc(NC(=O)c2cccnc2)c1 | 5.15 |
| 6.43 | 6.88 | 0.115 | 3.18 | CCNC(=O)SCC(=O)c1ccc(OC)cc1 | 4.88 |
| 6.47 | 7.36 | 0.019 | 0.411 | CCSC(=S)SCC(=O)c1ccc(C(=O)NCc2ccccc2)s1 | 4.89 |
| 6.48 | 6.70 | 0.027 | 0.5 | CCSC(=S)SCC(=O)c1cccc(C(=O)NCCOc2ccccc2)c1 | 4.99 |
| 6.64 | 6.61 | 0.016 | 0.377 | CCSC(=S)SCC(=O)c1ccc(S(=O)(=O)Nc2ccc(OC)cc2)cc1 | 5.36 |
| 6.67 | 7.03 | 0.195 |  | CCNC(=S)SCC(=O)c1ccc(OC)cc1 | 5.11 |
| 6.79 | 7.64 | 0.087 | 1.37 | CCCC(=S)SCC(=O)c1ccc(NC(C)=O)cc1 | 5.19 |
| 6.85 | 7.74 | 0.094 | 1.12 | CCNC(=S)SCC(=O)c1ccc(NC(C)=O)cc1 | 4.96 |
